Active and inactive are the calls of the source. No cut-off for these calls is given here.
Key:
HeLa [1] = test: Induction of cell cycle arrest in human HeLa cells assessed as accumulation at G2/M phase at 5 uM after 48 hrs by flow cytometry relative to control; type: functional
Method in brief: (§1)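 Cells were seeded at 3×10⁵ per well in 6-well plates and treated after overnight incubation for 24 and 48 h. They were trypsinized, washed three times in PBS, fixed in cold ethanol and stored at −20 °C. Pellets were washed twice in PBS and treated with RNase A at 37 °C for 15 min, then stained with PI for 30 min in the dark. DNA content was measured by flow cytometry.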

SW-620 [2] = test: Cytostatic activity against human SW620 cells assessed as inhibition of cell proliferation after 72 hrs by MTT assay; type: functional, cell-based; conditions: SW-620, 72 h
Method in brief: (§2)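 Monolayer cells grown in DMEM with 10% FBS were seeded on day 0 at 3000–6000 cells/well, set by each line's doubling time. Agents were added the next step in five 10-fold dilutions (0.01–100) for 72 h, with DMSO ≤0.1% and a solvent control. MTT absorbance was converted to percentage growth versus untreated wells on the same plate. Where all PGs exceeded 50, the top concentration was reported as ">". ANOVA/Tukey, p<0.05.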

MIA PaCa-2 [3] = test: Induction of cell cycle arrest in human MIAPaCa2 cells assessed as accumulation at G2/M phase at 1 uM after 24 hrs by flow cytometry (reference value: 10.3 +/- 0.07%); type: functional
HeLa [4] = test: Induction of cell cycle arrest in human HeLa cells assessed as accumulation at G1 phase at 1 uM after 48 hrs by flow cytometry relative to control; type: functional; method in brief: as §1
MIA PaCa-2 [5] = test: Induction of cell cycle arrest in human MIAPaCa2 cells assessed as accumulation at G2/M phase at 1 uM after 48 hrs by flow cytometry (reference value: 9.35 +/- 0.92%); type: functional
HeLa [6] = test: Induction of cell cycle arrest in human HeLa cells assessed as accumulation at G2/M phase at 1 uM after 48 hrs by flow cytometry relative to control; type: functional; method in brief: as §1
MIA PaCa-2 [7] = test: Induction of cell cycle arrest in human MIAPaCa2 cells assessed as accumulation at subG1 phase at 1 uM after 48 hrs by flow cytometry (reference value: 0.20 +/- 0.06%); type: functional
SW-620 [8] = test: Induction of cell cycle arrest in human SW620 cells assessed as accumulation at S phase at 5 uM after 48 hrs by flow cytometry (reference value: 41.7 +/- 2.47%); type: functional
SW-620 [9] = test: Induction of cell cycle arrest in human SW620 cells assessed as accumulation at S phase at 1 uM after 48 hrs by flow cytometry (reference value: 41.7 +/- 2.47%); type: functional
MIA PaCa-2 [10] = test: Induction of apoptosis in human MIAPaCa2 cells at 1 to 5 uM after 24 to 48 hrs by annexin V-/PI staining
MIA PaCa-2 [11] = test: Induction of cell cycle arrest in human MIAPaCa2 cells assessed as accumulation at G2/M phase at 5 uM after 48 hrs by flow cytometry (reference value: 9.35 +/- 0.92%); type: functional
MIA PaCa-2 [12] = test: Induction of cell cycle arrest in human MIAPaCa2 cells assessed as accumulation at subG1 phase at 5 uM after 24 hrs by flow cytometry (reference value: 0.32 +/- 0.009%); type: functional
MIA PaCa-2 [13] = test: Induction of cell cycle arrest in human MIAPaCa2 cells assessed as accumulation at G1 phase at 1 uM after 24 hrs by flow cytometry (reference value: 55.4 +/- 0.01%); type: functional; method in brief: as §1
MIA PaCa-2 [14] = test: Induction of cell cycle arrest in human MIAPaCa2 cells assessed as accumulation at S phase at 5 uM after 48 hrs by flow cytometry (reference value: 46 +/- 8.13%); type: functional
SW-620 [15] = test: Induction of cell cycle arrest in human SW620 cells assessed as accumulation at G1 phase at 1 uM after 24 hrs by flow cytometry (reference value: 51.6 +/- 0.07%); type: functional
SW-620 [16] = test: Induction of cell cycle arrest in human SW620 cells assessed as accumulation at G1 phase at 1 uM after 48 hrs by flow cytometry (reference value: 46.6 +/- 4.88%); type: functional
SW-620 [17] = test: Induction of cell cycle arrest in human SW620 cells assessed as accumulation at S phase at 5 uM after 24 hrs by flow cytometry (reference value: 37.7 +/- 0.01%); type: functional
SW-620 [18] = test: Induction of cell cycle arrest in human SW620 cells assessed as accumulation at subG1 phase at 5 uM after 48 hrs by flow cytometry (reference value: 0.18 +/- 0.036%); type: functional
MIA PaCa-2 [19] = test: Induction of cell cycle arrest in human MIAPaCa2 cells assessed as accumulation at G1 phase at 1 uM after 48 hrs by flow cytometry (reference value: 44.7 +/- 7.21%); type: functional
SW-620 [20] = test: Induction of cell cycle arrest in human SW620 cells assessed as accumulation at G2/M phase at 5 uM after 48 hrs by flow cytometry (reference value: 11.9 +/- 2.33%); type: functional
MIA PaCa-2 [21] = test: Induction of cell cycle arrest in human MIAPaCa2 cells assessed as accumulation at G1 phase at 5 uM after 48 hrs by flow cytometry (reference value: 44.7 +/- 7.21%); type: functional
HeLa [22] = test: Induction of cell cycle arrest in human HeLa cells assessed as accumulation at G2/M phase at 1 uM after 24 hrs by flow cytometry relative to control; type: functional; method in brief: as §1
SW-620 [23] = test: Induction of apoptosis in human SW620 cells at 1 to 5 uM after 24 to 48 hrs by annexin V/PI staining; type: functional, cell-based
Method in brief: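 Cells were seeded on slides, incubated 24 h, then exposed to compound for 24 and 48 h. They were washed with PBS and binding buffer, incubated with annexin-V for 10 min, washed with binding buffer, and stained with PI.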

SW-620 [24] = test: Induction of cell cycle arrest in human SW620 cells assessed as accumulation at G1 phase at 5 uM after 48 hrs by flow cytometry (reference value: 46.6 +/- 4.88%); type: functional
SW-620 [25] = test: Induction of cell cycle arrest in human SW620 cells assessed as accumulation at G2/M phase at 5 uM after 24 hrs by flow cytometry (reference value: 10.7 +/- 0.07%); type: functional
MCF7 = test: Cytostatic activity against human MCF7 cells assessed as inhibition of cell proliferation after 72 hrs by MTT assay; type: functional, cell-based; conditions: MCF7, 72 h; method in brief: as §2
HeLa [26] = test: Induction of cell cycle arrest in human HeLa cells assessed as accumulation at G1 phase at 5 uM after 24 hrs by flow cytometry relative to control; type: functional; method in brief: as §1
MIA PaCa-2 [27] = test: Induction of cell cycle arrest in human MIAPaCa2 cells assessed as accumulation at S phase at 1 uM after 48 hrs by flow cytometry (reference value: 46 +/- 8.13%); type: functional
HeLa [28] = test: Induction of cell cycle arrest in human HeLa cells assessed as accumulation at S phase at 1 uM after 24 hrs by flow cytometry relative to control; type: functional; method in brief: as §1
MIA PaCa-2 [29] = test: Induction of cell cycle arrest in human MIAPaCa2 cells assessed as accumulation at S phase at 5 uM after 24 hrs by flow cytometry (reference value: 34.3 +/- 0.07%); type: functional
MIA PaCa-2 [30] = test: Induction of cell cycle arrest in human MIAPaCa2 cells assessed as accumulation at subG1 phase at 5 uM after 48 hrs by flow cytometry (reference value: 0.20 +/- 0.06%); type: functional

Question: With `Nc1ncn(C/C=C2\OC(=O)C(OCc3ccccc3)=C2OCc2ccccc2)c(=O)n1` as the compound, how does the Activity (HeLa [1]) read?
Answer: 13.9%

Question: And the IC50 (SW-620 [2])?
Answer: 5.62 µM

Question: What about the Activity (MIA PaCa-2 [3]) of the same compound?
Answer: 14.9%

Question: And the Activity (HeLa [4])?
Answer: 20.1%

Question: And the Activity (MIA PaCa-2 [5])?
Answer: 12.9%

Question: What about the Activity (HeLa [6]) of the same compound?
Answer: 14.4%

Question: And the Activity (MIA PaCa-2 [7])?
Answer: 0.18%

Question: What about the Activity (SW-620 [8]) of the same compound?
Answer: 51.8%

Question: What about the Activity (SW-620 [9]) of the same compound?
Answer: 58.9%

Question: What about the Activity (MIA PaCa-2 [10]) of the same compound?
Answer: inactive

Question: What about the Activity (MIA PaCa-2 [11]) of the same compound?
Answer: 10.2%

Question: And the Activity (MIA PaCa-2 [12])?
Answer: 0.21%

Question: What about the Activity (MIA PaCa-2 [13]) of the same compound?
Answer: 55.6%

Question: What about the Activity (MIA PaCa-2 [14]) of the same compound?
Answer: 60.9%

Question: And the Activity (SW-620 [15])?
Answer: 41.3%

Question: And the Activity (SW-620 [16])?
Answer: 23.2%

Question: And the Activity (SW-620 [17])?
Answer: 58.3%

Question: What about the Activity (SW-620 [18]) of the same compound?
Answer: 0.21%

Question: And the Activity (MIA PaCa-2 [19])?
Answer: 22.9%

Question: What about the Activity (SW-620 [20]) of the same compound?
Answer: 9.2%

Question: What about the Activity (MIA PaCa-2 [21]) of the same compound?
Answer: 29%

Question: What about the Activity (HeLa [22]) of the same compound?
Answer: 11.9%

Question: And the Activity (SW-620 [23])?
Answer: inactive

Question: And the Activity (SW-620 [24])?
Answer: 39.1%

Question: What about the Activity (SW-620 [25]) of the same compound?
Answer: 17.7%

Question: And the IC50 (MCF7)?
Answer: 3.49 µM

Question: What about the Activity (HeLa [26]) of the same compound?
Answer: 16.5%

Question: What about the Activity (MIA PaCa-2 [27]) of the same compound?
Answer: 64.2%

Question: What about the Activity (HeLa [28]) of the same compound?
Answer: 58.8%

Question: What about the Activity (MIA PaCa-2 [29]) of the same compound?
Answer: 57.4%

Question: What about the Activity (MIA PaCa-2 [30]) of the same compound?
Answer: 0.31%

— ChEMBL document CHEMBL1795205, “The new 5- or 6-azapyrimidine and cyanuric acid derivatives of l-ascorbic acid bearing the free C-5 hydroxy or C-4 amino group at the ethylenic spacer: CD-spectral absolute configuration determination and biological activity evaluations” (Eur J Med Chem, 2011)
